Bioassay records as filed in PubChem BioAssay.
Rows were chosen to be rich in hits. Some 2.9% of all compounds tested hit in one or more screens of this group.
C2C12 statin: protects C2C12 myotubes from simvastatin toxicity; actives 0.78% (n = 330,000); AID 602340; ATP luminescence, 48 h; scaled: DMSO 0, geranylgeraniol control 100; rescue of ATP level, % at 7.49 µM;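 active = mean ATP rescue above about 67%, or every replicate alone reaching that limit, limit read from the data, passing the limit was not always enough; inconclusive = no clear call, values can overlap the other calls; inactive = mean under the limit and some replicate under it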;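 note: myotubes were challenged with 10 µM simvastatin during compound exposure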
PGC1a acetyl inh: modulators of PGC1a acetylation; inhibition, % at 15.6 µM; U2OS PGC1a acetylation, AlphaScreen anti-acetyl-lysine; with virally co-expressed GCN5 acetyltransferase; actives 0.17% (n = 350,000);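 active = every replicate shows inhibition of at least 40%; inconclusive = mean inhibition at least 40% but some replicate below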;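 note: 0% = neutral control wells and 100% = positive control wells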
SIRT5 inh: inhibitors of human sirtuin-5 desuccinylase | actives 1.1% (n = 330,000) | Purified SirT5, succinyl-peptide AMC, trypsin-coupled fluorescence | inhibition, % at 15 µM | AID 652115; in the data active = inhibition above about 15%; inconclusive = no clear call, values can overlap the other calls
Target sequence (Q9NXA8 whole entry, looked up): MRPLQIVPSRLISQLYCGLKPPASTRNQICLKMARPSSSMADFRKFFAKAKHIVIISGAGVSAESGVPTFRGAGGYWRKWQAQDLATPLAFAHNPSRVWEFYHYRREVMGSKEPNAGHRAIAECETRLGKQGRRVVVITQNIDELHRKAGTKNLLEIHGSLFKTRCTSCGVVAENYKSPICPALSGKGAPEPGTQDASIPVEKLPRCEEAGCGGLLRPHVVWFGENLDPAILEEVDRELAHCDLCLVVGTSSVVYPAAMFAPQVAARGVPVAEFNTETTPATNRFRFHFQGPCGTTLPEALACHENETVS
S100A4 MyoIIA: blocks human S100A4 binding to myosin IIA peptide. P26447. S100A4/TAMRA-MyoIIA peptide fluorescence polarization. inhibition, % at 10.7 µM. actives 0.14% (n = 360,000). AID 652163;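 active = mean inhibition of at least 70% across replicates, with every replicate also reaching that level; inconclusive = mean inhibition reaches 70% but some replicates fall short; inactive = mean inhibition below 70%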
Target sequence (P26447 whole entry, looked up): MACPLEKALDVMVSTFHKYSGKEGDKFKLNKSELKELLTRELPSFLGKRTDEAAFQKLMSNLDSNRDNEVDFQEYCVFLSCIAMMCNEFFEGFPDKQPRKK
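Test system: S100A4 monomer protein. Medium: HEPES buffer with Ca2+, pH 7.2. Reagent: fluorescent myosin IIA peptide, 5 nM. Compound dosing: single-point compound testing. Timing: 5 min between mix addition and reading. Benchmarks: DMSO neutral and TFP positive wells.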
DENV2 CPE rescue: inhibitors of DENV2 cytopathic effect. DENV2-infected cells, cytopathic effect rescue, plate reader. CPE inhibition, % at 9.99 µM. actives 1.7% (n = 350,000); in the data active = CPE inhibition above about 20%, passing the limit was not always enough; inconclusive = no clear call, values can overlap the other calls; tested in BHK-21 cells;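 note: 0% = median of neutral control wells and 100% = median of positive control wells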
* marks the source's active call; other numbers are inactive results; ? = inconclusive; / = no result shown; ! = a repeat was not active.

SMILES | C2C12 statin | PGC1a acetyl inh | SIRT5 inh | S100A4 MyoIIA | DENV2 CPE rescue
CCCNC(=O)C[C@H]1CC[C@H]2[C@H](COc3ccc(NC(=O)c4cccc(F)c4)cc3C(=O)N2C)O1 | 9 | -10 | -3 | 1 | 12
CC(C)(O)C#Cc1ccc([C@H]2[C@@H](CO)N3CCCCN(C(=O)c4ccc(F)cc4)C[C@H]23)cc1 | / | 6 | 1 | 53 | 19
O=C(CN1CCN(CCOCCO)CC1)N1c2ccccc2Sc2ccc(Cl)cc21 | 108* | -11 | / | / | /
CC(C)(C)NC(=O)CC1C(=O)NCCN1Cc1c(F)cccc1Cl (stereo unspecified) | / | / | -2 | -5 | -4
Brc1ccc(-c2noc3c2-c2nc(-c4ccccc4)sc2CC3)cc1 | 6 | 8 | / | -2 | 129*
Cc1cccc(C)c1-n1c(C)cc(/C=N\Nc2ccc([N+](=O)[O-])cn2)c1C | 163* | 8 | / | / | /
COc1cccc(NC(=O)C[C@@H]2CC[C@H]3[C@H](COc4ccc(NC(=O)C5CC5)cc4C(=O)N3C)O2)c1 | 1 | 5 | -4 | -2 | 4
C[C@@H]1CN([C@@H](C)CO)C(=O)c2cc(NS(C)(=O)=O)ccc2O[C@@H](C)CCCCO[C@@H]1CN(C)C(=O)C1CCCCC1 | 25 | -1 | -1 | 3 | 2
Cc1ccccc1S(=O)(=O)N1CCCCN2[C@@H](CO)[C@@H](c3ccc(-c4ccccc4)cc3)[C@@H]2C1 | / | -40 | -1 | -6 | -7
CCC(C)n1c(=S)[nH]c2ccccc2c1=O (stereo unspecified) | / | -8 | 1 | -4 | -5
C[C@@H]1CN([C@@H](C)CO)C(=O)Cc2cc(NS(=O)(=O)c3ccc(F)cc3)ccc2O[C@@H]1CN(C)Cc1ccc(C(F)(F)F)cc1 | 25 | 6 | 18* | 0 | 1
C[C@]1(C(=O)NCc2cc(F)cc(C(F)(F)F)c2)C=C[C@@H](Cc2ccccc2)N1C(=O)c1ccccc1 | 5 | / | 34* | 0 | ?
COc1cccc(-c2ccc([C@H]3[C@H]4CNCC(=O)N4[C@H]3CO)cc2)c1 | / | 7 | 4 | -3 | 22*
Cc1cc2c(cc1S(=O)(=O)N1CCN(c3cccc(C(F)(F)F)c3)CC1)OCC(=O)N2 | 10 | -22 | -2 | 3 | 32*
COc1ccc(NC(=O)N(C)C[C@H]2Oc3c(NS(=O)(=O)c4ccc(Cl)cc4)cccc3C(=O)N([C@H](C)CO)C[C@H]2C)cc1 | 41 | 2 | 5 | -2 | 49*
CCOc1ccc(CCN2C(=S)N([C@@H](CC(C)C)CN3CCCC3CN3C(=S)NC[C@@H]3Cc3ccc(O)cc3)C[C@@H]2Cc2ccc(O)cc2)cc1 (stereo partly specified) | 5 | -8 | / | -6 | 31*
O=C(C[C@H]1CC[C@@H]2[C@H](COC[C@H](O)CN2Cc2ccccc2)O1)N1CCOCC1 | -3 | 6 | 6 | 9 | 7
O=C(O)c1ccccc1-c1ccc(C=c2sc3nc4cc(Br)cnc4n3c2=O)o1 | -13 | / | 30* | -1 | ?
COc1ccccc1-c1cc(C(=O)NC(C)C)no1 | / | -4 | 22* | -5 | 2
O=C(CC1CC1)N1CC2(C1)[C@H](c1ccccc1)[C@H](CO)N2S(=O)(=O)Cc1ccccc1 | / | -5 | -1 | 3 | 0
Cc1cccc(N2CCN(c3cc(C)nc4nnnn34)CC2C)c1 (stereo unspecified) | / | 21 | / | / | /
C=CCOC(=O)C1=C[C@@H](c2ccc(Br)cc2)C[C@@H](OCc2ccc(CO)cc2)O1 | 10 | -11 | 26*! | -3 | -3
O=C(/C=C/c1ccco1)Nc1cccc(C(=O)Nc2ccccc2C(=O)O)c1 | -65 | -3 | 21* | 2 | ?
COC(=O)C1=C[C@@H](C(=O)OC)[C@@H]2C3=C(C(=O)[C@@]2(C)NC(=O)c2ccccc2)[C@H](C)n2c(=O)n(C)c(=O)n2[C@@H]3C1 | 12 | / | 1 | 7 | 0
Cc1cccc(N=[N+]([O-])c2cccc(C)n2)n1 | 7 | 13 | 2 | 0 | 27*
SMILES | C2C12 statin | PGC1a acetyl inh | SIRT5 inh | S100A4 MyoIIA | DENV2 CPE rescue
O=S(=O)(N[C@@H]1CC[C@@H](CCNS(=O)(=O)c2ccccc2Cl)O[C@H]1CO)c1ccccc1 | -1 | 62* | 1 | -16 | 1
N#C[C@@H]1[C@@H](c2ccccc2C2=CCCCC2)[C@@H](CO)N1C(=O)c1ccccn1 | / | -2 | 5 | 2 | -8
COc1cccc2sc(NC(=O)c3ccc(S(=O)(=O)N4CCOCC4)cc3)nc12 | -2 | -15 | 15* | 10 | -6
CC(C)C#Cc1ccc2c(c1)O[C@@H](CN(C)Cc1ccccn1)[C@H](C)CN([C@H](C)CO)S2(=O)=O | -86 | -12 | 19* | -3 | -8
Cc1ccc(S(=O)(=O)Nc2ccc3c(c2)CC(=O)N([C@@H](C)CO)C[C@H](C)[C@@H](CN(C)S(=O)(=O)c2ccc(F)cc2)O3)cc1 | 18 | -6 | / | / | -1
COc1ccc(S(=O)(=O)N(C)C[C@H]2Oc3c(NS(C)(=O)=O)cccc3C(=O)N([C@H](C)CO)C[C@@H]2C)cc1 | / | 0 | 3 | -10 | -17
COc1ccc2c3c([nH]c2c1)[C@H](CO)N(C(=O)C1CCOCC1)CC31CCN(C)CC1 | / | 0 | / | -13 | 9
CN(C)c1ccnc2sc(C(N)=O)c(N)c12 | 34 | 48* | / | / | /
CC=Cc1ccc2n(c1=O)C[C@H]1[C@H](CO)[C@@H](C(=O)NCc3ccncc3)N(Cc3ccncc3)[C@@H]21 (mixture of isomers) | -9 | / | 1 | 6 | 4
C[C@H](O)C#Cc1ccc([C@@H]2[C@H]3CN(C(=O)c4ccncc4)CCCCN3[C@H]2CO)cc1 | 32 | 1 | 1 | 6 | -12
CC(C)C[C@@H](CN1CCCC1CN1C(=S)NC[C@@H]1Cc1ccc(O)cc1)N1C[C@H](Cc2ccc(O)cc2)N(CC2CCCCCC2)C1=S (stereo partly specified) | -4 | 4 | 0 | -4 | 41*
O=C(NC1CCCC1)N1CCCCN2[C@H](CO)[C@@H](c3ccc(-c4cncnc4)cc3)[C@@H]2C1 | / | 4 | -3 | 9 | 34*
Cc1ccc2nc(-c3ccc(C#N)cc3)c(Cc3ccccc3C(F)(F)F)n2c1 | 5 | 0 | 1 | 0 | 63*
CC(CC(=O)O)CC(=O)Nc1cc(C(F)(F)F)cc(C(F)(F)F)c1 (stereo unspecified) | / | 9 | -1 | -2 | 9
CNC[C@@H]1Oc2ccc(NS(=O)(=O)c3ccc(C)cc3)cc2CC(=O)N([C@H](C)CO)C[C@H]1C | -15 | -4 | -2 | -41 | 42*
C[C@H](CO)N1C[C@H](C)[C@@H](CN(C)S(C)(=O)=O)Oc2ncc(C#CC3CC3)cc2C1=O | 0 | 4 | 4 | ? | -3
COc1ccc(S(=O)(=O)N(C)C[C@@H]2Oc3c(NS(C)(=O)=O)cccc3C(=O)N([C@@H](C)CO)C[C@@H]2C)cc1 | / | 4 | -2 | 15 | -9
C[C@@H]1CN([C@H](C)CO)C(=O)c2cccc(NC(=O)c3nc4ccccc4s3)c2O[C@@H]1CN(C)Cc1ccccc1 | 23 | / | 5 | 8 | 11
COc1ccc(C#Cc2cccc(-c3nc(C(=O)N[C@@H]4CCN(Cc5ccccc5)C4)cc4c3[C@@H](CCO)N(S(=O)C(C)(C)C)C4)c2)cc1OC (stereo partly specified) | / | -18 | 0 | -8 | -8
Cc1ccc(S(=O)(=O)N2CCC(C(=O)OCC(=O)N(C)Cc3ccccc3)CC2)cc1C | / | / | 20* | 13 | -5
O=C(Nc1nc(NC(=O)c2ccco2)n(-c2ccccc2)n1)c1ccccc1 | 94* | 18 | / | / | /
